Assay outcomes as filed in PubChem.
Only some compounds are listed: those with a hit (about 1.8% of all), similar ones and a draw of the others.
M5 PAM: positive allosteric modulators of human muscarinic M5 receptor. activation, % at 3 µM. actives 0.3% (n = 360,000). P08912. CHO-K1 hM5, Fluo-8 calcium, ACh EC20 PAM; 0% = ACh EC20, 100% = ACh EC100. AID 624038;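 active means activation above the run cutoff, the mean activation of all test compounds plus 3 SD, cut at about 18% in these data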
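system = human M5 receptor in CHO-K1 cells | reagent = EC20 acetylcholine as agonist stimulus | compound dosing = single-point, 3 µM nominal | incubation = Fluo-8 loading 80 min at 37 °C plus 30 min room temperature | detection = Fluo-8 calcium dye fluorescence, kinetic read | benchmarks = low control EC20 acetylcholine (0%), high control EC100 acetylcholine (100%)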
CHRM5 antagonist: CHRM5 antagonism in calcium assay. P08912. CHO-hM5 cells, Fluo-8 calcium fluorescence, ACh EC80. inhibition, % at 3 µM. actives 0.59% (n = 360,000);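 active means inhibition above a per-plate cutoff, the mean of that plate's test compounds plus 3 SD, cut at about 27% in these data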;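 further: 0% = acetylcholine EC80 with DMSO and 100% = DMSO without agonist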
M4 ag: agonists of human muscarinic M4 receptor (CHRM4); AID 624127; CHO-K1 hM4/Gqi5, Fluo-8 calcium fluorescence; vehicle 0%, full acetylcholine response 100%; actives 0.14% (n = 360,000); P08173; activation, % at 3 µM;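 active means activation above the run mean over all test wells plus 3 SD, cut at about 32% in these data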;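 further: peak over basal fluorescence ratio per well then scaled between controls; 0% = DMSO wells and 100% = acetylcholine at EC100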
Target sequence (P08173 whole entry, looked up): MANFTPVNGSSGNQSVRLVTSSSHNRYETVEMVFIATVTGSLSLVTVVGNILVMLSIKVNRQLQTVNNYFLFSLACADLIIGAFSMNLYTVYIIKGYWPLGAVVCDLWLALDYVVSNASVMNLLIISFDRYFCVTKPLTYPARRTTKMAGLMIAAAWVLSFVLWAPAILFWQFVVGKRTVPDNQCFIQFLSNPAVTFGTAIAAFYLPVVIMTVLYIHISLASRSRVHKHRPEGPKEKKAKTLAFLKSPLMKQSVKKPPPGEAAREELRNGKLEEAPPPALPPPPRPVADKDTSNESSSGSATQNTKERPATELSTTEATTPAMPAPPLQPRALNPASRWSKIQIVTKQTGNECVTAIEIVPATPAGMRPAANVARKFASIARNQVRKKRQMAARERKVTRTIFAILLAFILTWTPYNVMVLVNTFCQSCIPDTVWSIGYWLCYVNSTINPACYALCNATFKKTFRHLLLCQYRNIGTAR
M4 PAM: CHRM4 positive allosteric modulation | P08173 | CHO-K1 hM4/Gqi5, Fluo-8 calcium fluorescence, ACh EC20; 0% = ACh EC20, 100% = maximal ACh | activation, % at 3 µM | actives 0.4% (n = 360,000) | AID 624126;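 active means activation above its plate's cutoff, the mean activation of sample wells plus 3 SD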
M5 ag: agonists of human muscarinic M5 receptor (CHRM5); P08912; CHO-K1 hM5 cells, Fluo-8 calcium fluorescence; 0% DMSO wells, 100% maximal acetylcholine response; activation, % at 3 µM; actives 0.19% (n = 360,000); AID 624037;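 active means activation above the run's mean over test compounds plus 3 SD, cut at about 23% in these data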;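 further: signal is peak over basal fluorescence ratio across the kinetic read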
M4 antag: antagonists of human muscarinic M4 receptor (CHRM4). actives 0.73% (n = 360,000). CHO-hM4 cells, ACh EC80, Fluo-8 calcium fluorescence. P08173. inhibition, % at 3 µM;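 active means inhibition above its plate's cutoff, the mean inhibition of sample wells plus 3 SD, cut at about 27% in these data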;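 further: 0% = acetylcholine EC80 with DMSO and 100% = DMSO without agonist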
* = called active by the depositor; ! = repeats disagree.

SMILES	M5 PAM	CHRM5 antagonist	M4 ag	M4 PAM	M5 ag	M4 antag
O=[N+]([O-])/C=C\c1ccc(N2CCCC2)c(F)c1	-27	78*	41*	-23	64*	34*
CCOc1cc(C)c(S(=O)(=O)Nc2ccc3cn[nH]c3c2)cc1C	-16	30*	14	-2	9	17
C#CC[N+](C)(C)CCCCCCCCCC	-12	-4	0	-11	-9	6
CNc1cncc(-c2ccc(OCCCN(C)C)nc2)n1	1	-7	1	0	0	-7
Cc1ccc(S(=O)(=O)c2nnn3c2nc(NCCCN2CCCC2=O)c2ccccc23)cc1C	-4	15	5	1	-7	-2
Oc1cc2c(cc1O)[C@H]1c3ccc(O)c(O)c3OC[C@@]1(O)C2	4	5	0	0	2	6
C=CS(=O)(=O)N(Cc1ccccc1)[C@H](CO)CC(C)C	3	-8	2	2	-11	-14
O=C(O)c1ccccc1COc1ccccc1Cl	1	5	0	0	0	-1
CN(C)c1cccc(C(=O)OCC(=O)NC2CCCC2)c1	0	-4	0	-2	-2	-4
COc1ccc2c(c1)[nH]c1c(N3CCN(Cc4ccc5c(c4)OCO5)CC3)ncnc12	-16	32*	13	-13	1	11
COc1ccc(N2C(=O)NC(NC(=O)C(C)(C)C)(C(F)(F)F)C2=O)cc1 (stereo not given)	3	-4	1	5	-1	-12
COc1ccc(Br)cc1CN(C)C(=O)c1cnc(C)cn1	1	6	0	-1	-2	5
O=C(O)c1cc([N+](=O)[O-])cc2c1C=Cc1ccccc1O2	0	4	0	-1	-1	-12
O=c1c(Cl)c(Cl)cnn1Cc1nnc(-c2ccccc2Br)o1	-21	101*	120*	-24	80*	99*
O=C(Cc1ccccc1)Nc1cccnc1	7	-2	0	14	-1	3
S=c1[nH]nc(CN2CCCCC2)n1Cc1ccccc1	-33	6	0	-27	-18	31*
Cn1c(Br)nc2c1c(=O)n(CC(O)COc1ccccc1)c(=O)n2C (stereo not given)	-8	3	34*	-4	0	1
O=C(Cc1ccc(Cl)cc1Cl)Nc1ccncc1Cl	-13	30*	11	-6	3	3
CCNC(=O)C1(C)CCCN(C(=O)c2oc3ccccc3c2C)C1 (stereo not given)	0	-6	-1	3	1	-8
O=C(O)c1cccc2c1C(=O)N(Cc1ccncc1)C2	5	-1	1	32*	0	20
O=C1NC[C@H](CCCCN2C[C@@H](Cc3ccccc3)N(CC3CCCCC3)C(=O)C2=O)N(CCC2CCCCC2)C1=O	-8	5	15	-7	1	14
COCCNC(=O)C1(C)CCCN(C(=O)Cc2ccc3ccccc3c2)C1 (stereo not given)	3	-10	2	17*	1	-16
COc1cc(-c2nc3ccccn3c2/N=C/c2ccccc2)ccc1O	-12	3	0	-2	51*	7
O=C(Nc1ccccc1)Nc1ncc([N+](=O)[O-])s1	-15	28*	16	-8	11	13
CCC(=O)OCCNc1cc(Sc2nc3ccccc3[nH]2)c2nonc2c1[N+](=O)[O-]	-7	22	3	-10	-2	54*
SMILES	M5 PAM	CHRM5 antagonist	M4 ag	M4 PAM	M5 ag	M4 antag
O=C(Nc1ccc(Cl)c(Cl)c1)OCc1cccnc1	-16	31*	17	-17	5	34*
COCC(=O)N(Cc1cc2ccc(C)cc2[nH]c1=O)c1cccc(C)c1	1	-8	0	-5	1	-4
O=[N+]([O-])c1ccc(COc2cccnc2)cc1	-3	3	2	-4	0	-7
COc1cccc(CNC(=O)CCC2CCCN(C(=O)c3cccnc3SC)C2)c1 (stereo not given)	-2	7	1	4	-2	11
Fc1ccc(-c2cc3nc(-c4ccccc4)cc(N4CCN(CCN5CCOCC5)CC4)n3n2)cc1	-10	14	33*	-11	6	11
CC(=O)[C@@]1(O)Cc2c(O)c3c(c(O)c2[C@H](O[C@H]2C[C@H](N)[C@H](O)[C@H](C)O2)C1)C(=O)c1ccccc1C3=O	-2	8	36*	0	26*	10
O=C(CN1CCOCC1)Nc1nc2cc([N+](=O)[O-])ccc2s1	13	5	4	27*	-3	-12
C=CCC(O)(CCN1CCCCC1)c1ccccc1 (stereo not given)	-15	46*	0	-24	-10	33*
CN(C(=O)COC(=O)/C=C/c1ccccc1)C1CCS(=O)(=O)C1 (stereo not given)	0	4	0	2	2	-1
COc1ccc(N2CCN(C(=O)CSc3nnc4n3C(C)(C)Cc3ccccc3-4)CC2)cc1	-2	2	0	4	-1	4
COc1ccccc1C(=O)Nc1ccc2c(c1)nc(CN1CCN(C(C)=O)CC1)n2C	-2	6	1	7	2	27*
O=C(NCCC1=CCCCC1)C(=O)NCc1ccncc1	1	-13	2	21*	-11	-12
COc1ccc(C(O)(CCN2CCCCC2)C2CCCCC2)cc1 (stereo not given)	-23	64*	0	-20	-11	75*
Nn1cnc2c(ncn2C2OC(CO)C(O)C2O)c1=O (stereo not given)	1	1	1	2	4	-5
CN(C)CCNC(=O)c1ccc(-c2cnn(C)c2)c2ccoc12	2	0	0	1	0	3
CCCCNc1c(-c2ccc(SC(C)CC)c(OC)c2)nc2ccc(Cl)cn12 (stereo not given)	-21	12	2	-12	-5	35*
COc1ccc(CN(CC2CCC(C(=O)O)CC2)C(=S)Nc2cc(C)cc(C)c2)cc1 (stereo not given)	-5	7	4	19*	5	-9
CC(=O)N1c2ccc(S(=O)(=O)N(C)CC(=O)Nc3ccccc3C)cc2CC1C (stereo not given)	2	-6	8	5	0	-29
